Laboratory results: ChEMBL document CHEMBL1152334, “Quassinoid inhibition of AP-1 function does not correlate with cytotoxicity or protein synthesis inhibition” (J Nat Prod, 2009)
The source made the active and inactive calls. The rule behind the calls is not given here.

What was measured:
[1] = Growth inhibition of human NCI60 cells; format: functional
[2] = Inhibition of protein synthesis in cell-free extract of mouse Krebs2 cells by SDS-PAGE; format: functional
[3] = test system: HeLa; test: Inhibition of protein synthesis in human HeLa cells assessed as [35S]methionine incorporation into protein treated for 45 mins before [35S]methionine addition by Whatman paper analysis; format: functional, cell-based
[4] = Growth inhibition of human AP-1 beta-lactamase reporter screening assay cells at 1 uM; details: AP-1 reporter cells
[5] = test system: HEK293; test: Inhibition of TPA-induced NF-kappaB transfected in HEK293 cells at 0.1 to 10 uM treated 1 hr before TPA stimulation measured after 18 hrs by luciferase reporter gene assay; format: cell-based
Summary of the method: (§1)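 HEK293 cells were grown in DMEM with 10% FBS at 37 °C and 5% CO2. They were transiently transfected with a luciferase reporter (0.1 µg/well); reporters were AP-1 (four TRE consensus copies from GCN4), NF-κB (five responsive-element copies) or SRE. After 24 h, medium went to DMEM with 0.2% FBS. Cells were pretreated 1 h with compound or DMSO, then given TPA 10 ng/mL for 18 h. Firefly luciferase was read from passive-lysis lysates, TPA alone = 100%, in quadruplicate.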

[6] = biological target: Transcription factor Jun (Homo sapiens) (UniProt P05412); test: Inhibition of TPA-induced AP1 transfected in HEK293 cells assessed as inhibition of […] reporter activity at 0.1 to 10 uM treated 1 hr before TPA stimulation measured after 18 hrs by luciferase reporter gene assay; format: cell-based; summary of the method: as §1
Chain of Transcription factor Jun (Homo sapiens) (P05412 whole entry): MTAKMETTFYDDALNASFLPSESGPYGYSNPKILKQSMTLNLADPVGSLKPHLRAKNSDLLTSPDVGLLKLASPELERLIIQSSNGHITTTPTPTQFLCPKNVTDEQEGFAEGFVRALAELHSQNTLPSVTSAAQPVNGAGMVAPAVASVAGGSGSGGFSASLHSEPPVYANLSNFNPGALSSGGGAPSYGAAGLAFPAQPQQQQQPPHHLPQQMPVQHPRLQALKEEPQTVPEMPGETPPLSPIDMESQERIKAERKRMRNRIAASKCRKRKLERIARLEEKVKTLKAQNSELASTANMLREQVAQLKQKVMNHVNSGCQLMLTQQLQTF

[7] = test system: Nucleic Acid; test: Inhibition of TPA-induced SRE transfected in HEK293 cells at 0.1 to 10 uM treated 1 hr before TPA stimulation measured after 18 hrs by luciferase reporter gene assay; format: cell-based; summary of the method: as §1

CC1=CC(=O)[C@H](O)[C@@]2(C)[C@@H]1C[C@H]1OC(=O)[C@@H](OC(=O)C(C)(C)CO)[C@@H]3[C@@H](C)[C@@H](O)[C@]4(O)OC[C@@]31[C@@H]42
GI50 ([1]; Homo sapiens, NCI60): 95 nM

CC1=CC(=O)[C@H](O)[C@@]2(C)[C@@H]1C[C@H]1OC(=O)C(OC(=O)CC3=CCCC3)[C@H]3[C@@H](C)[C@@H](O)[C@]4(O)OC[C@]13[C@@H]42 (some centres undefined)
GI50 ([1]; Homo sapiens, NCI60): 40000 nM

COC(=O)[C@@]12OC[C@]34[C@H]([C@H](O)[C@@H]1O)[C@@]1(C)CC(=O)C(OC(C)=O)=C(C)[C@H]1C[C@H]3OC(=O)[C@@H](OC(=O)C=C(C)C)[C@@H]24
GI50 ([1]; Homo sapiens, NCI60): 790 nM

C=C1[C@@H](O)[C@@]2(O)OC[C@@]34[C@H]1[C@@H](OC(=O)C/C=C(\C)CCCCC)C(=O)O[C@@H]3C[C@H]1C(C)=CC(=O)[C@@H](O)[C@]1(C)[C@@H]24
GI50 ([1]; Homo sapiens, NCI60): 1.5 nM

COC(=O)[C@@]12OC[C@]34[C@H]([C@@H](O)C1O)[C@@]1(C)CC(=O)C(OC(=O)CC(C)C(F)(F)F)=C(C)[C@@H]1C[C@H]3OC(=O)[C@H](O)[C@H]42 (some centres undefined)
GI50 ([1]; Homo sapiens, NCI60): 2900 nM

COC(=O)[C@@]12OC[C@]34[C@H]([C@@H](O)C1O)[C@@]1(C)CC(=O)C(O)=C(C)[C@@H]1C[C@H]3OC(=O)[C@H](OC(=O)CC(C)C(F)(F)F)[C@H]42 (some centres undefined)
GI50 ([1]; Homo sapiens, NCI60): 28 nM

COC(=O)[C@@]12OC[C@]34[C@H]([C@@H](O)C1O)[C@@]1(C)CC(=O)C(O)=C(C)[C@@H]1C[C@H]3OC(=O)[C@H](OC(=O)/C=C(/c1ccccc1)C(F)(F)F)[C@H]42 (some centres undefined)
GI50 ([1]; Homo sapiens, NCI60): 3600 nM

C=C1[C@@H](O)[C@]2(O)OC[C@@]34[C@H]1[C@@H](OC(=O)C/C=C/CCCCCCCC)C(=O)O[C@@H]3C[C@H]1C(C)=CC(=O)[C@@H](O)[C@]1(C)[C@@H]24
GI50 ([1]; Homo sapiens, NCI60): 24 nM

CC(C)=CC(=O)O[C@H]1C(=O)O[C@@H]2C[C@H]3C(C)=CC(=O)[C@@H](O)[C@]3(C)[C@H]3[C@@]4(O)OC[C@]32[C@@H]1[C@@H](C)[C@H]4O
GI50 ([1]; Homo sapiens, NCI60): 21 nM

C=C1[C@@H](O)[C@@]2(O)OC[C@@]34[C@H]1[C@@H](OC(=O)C/C=C/CCCCCCCC)C(=O)O[C@@H]3C[C@H]1C(C)=CC(=O)[C@@H](O)[C@]1(C)[C@@H]24
IC50 [2]: <10000 nM | IC50 [3]: > 2000 nM | GI50 ([1]; Homo sapiens, NCI60): 24 nM

COC(=O)[C@@]12OC[C@]34[C@H]([C@@H](O)C1O)[C@@]1(C)CC(=O)C(OC(=O)/C=C(/c5ccccc5)C(F)(F)F)=C(C)[C@@H]1C[C@H]3OC(=O)[C@H](O)[C@H]42 (some centres undefined)
GI50 ([1]; Homo sapiens, NCI60): 7400 nM

CC(C)=CC(=O)O[C@@H]1[C@H]2C(C)=CC(=O)[C@@H](O)[C@]2(C)[C@H]2[C@@]3(O)OC[C@@]24[C@@H]1OC(=O)C[C@H]4[C@@H](C)[C@H]3O
GI50 ([1]; Homo sapiens, NCI60): 19 nM

COC(=O)[C@@]12OC[C@]34[C@H]([C@@H](O)[C@@H]1O)[C@@]1(C)C=C5OC(=O)C=C5[C@@H](C)[C@@H]1C[C@H]3OC(=O)[C@H](O)[C@@H]24
GI50 ([1]; Homo sapiens, NCI60): 160 nM

CC[C@](C)(O)C(=O)O[C@H]1C(=O)O[C@@H]2C[C@H]3C(C)=CC(=O)[C@@H](O)[C@]3(C)[C@H]3[C@@]4(O)OC[C@]32[C@@H]1[C@@H](C)[C@H]4O (stereo in doubt) [GLAUCARUBINONE]
GI50 [1]: 21000 nM

CC[C@](C)(O)C(=O)O[C@H]1C(=O)O[C@@H]2C[C@H]3C(C)=CC(=O)[C@@H](O)[C@]3(C)[C@H]3[C@@]4(O)OC[C@]32[C@@H]1[C@@H](C)[C@H]4O (stereo in doubt; 4) [GLAUCARUBINONE]
inhibition at 1 µM [4]: < 25% | IC50 [2]: 290 nM | IC50 [3]: 270 nM | GI50 [1]: 1800 nM

COC(=O)[C@@]12OC[C@]34[C@H]([C@@H](O)[C@@H]1O)[C@@]1(C)CC(=O)C(O)=C(C)[C@@H]1C[C@H]3OC(=O)[C@H](OC(=O)/C=C(\C)C(C)C)[C@@H]24 [BRUCEANTIN]
IC50 [2]: 410 nM | IC50 [3]: 51 nM | GI50 ([1]; Homo sapiens, NCI60): 5 nM

CC(C)CC(=O)O[C@H]1C(=O)O[C@@H]2C[C@H]3[C@H](C)C(=O)C(O[C@@H]4O[C@H](CO)[C@@H](O)[C@H](O)[C@H]4O)=C[C@]3(C)[C@H]3[C@@H](O)[C@H](O)[C@]4(C(=O)O)OC[C@]32[C@@H]14 [BRUCEOSIDE E]
GI50 ([1]; Homo sapiens, NCI60): 52000 nM

CC(=O)OC(C)(C)/C(C)=C/C(=O)O[C@H]1C(=O)O[C@@H]2C[C@H]3[C@H](C)C(=O)C(O[C@@H]4O[C@H](CO)[C@@H](O)[C@H](O)[C@H]4O)=C[C@]3(C)[C@H]3[C@@H](O)[C@H](O)[C@]4(C(=O)O)OC[C@]32[C@@H]14 [BRUCEOSIDE F]
GI50 ([1]; Homo sapiens, NCI60): 74000 nM

COC(=O)[C@]12OC[C@]34[C@H]([C@@H](O)[C@@H]1O)[C@@]1(C)CC(=O)C(O)=C(C)[C@@H]1C[C@H]3OC(=O)[C@H](OC(=O)C=C(C)C)[C@@H]24 [BRUSATOL]
inhibition [5]: inactive | inhibition [6]: inactive | IC50 [2]: 230 nM | inhibition [7]: inactive | IC50 [3]: < 1000 nM | GI50 ([1]; Homo sapiens, NCI60): 260 nM

CC1=CC(=O)[C@@H](O)[C@]2(C)[C@H]3[C@]4(O)OC[C@]35[C@H]([C@@H](C)[C@H]4O)[C@@H](O)C(=O)O[C@@H]5C[C@@H]12 [GLAUCARUBOLONE]
GI50 ([1]; Homo sapiens, NCI60): 290 nM

CC1=C[C@H](O)[C@@H](O)[C@]2(C)[C@H]3[C@@]4(O)OC[C@]35[C@H]([C@@H](C)[C@H]4O)[C@@H](O)C(=O)O[C@@H]5C[C@@H]12 [GLAUCARUBOL]
IC50 [2]: >30000 nM | IC50 [3]: > 2000 nM | GI50 ([1]; Homo sapiens, NCI60): 41000 nM

C/C=C(\C)C(=O)O[C@@H]1[C@H]2C(C)=CC(=O)[C@@H](O)[C@]2(C)[C@H]2[C@@]3(O)OC[C@]24[C@H]([C@@H](C)[C@H]3O)[C@@H](OC(C)=O)C(=O)O[C@H]14 [HANNOAENONE]
GI50 ([1]; Homo sapiens, NCI60): 40 nM

CC(=O)O[C@H]1C(=O)O[C@@H]2C[C@H]3C(C)=CC(=O)[C@@H](O)[C@]3(C)[C@H]3[C@]4(O)OC[C@]32[C@@H]1[C@@H](C)[C@H]4O [HOLACANTHONE]
GI50 ([1]; Homo sapiens, NCI60): 30 nM

COC(=O)[C@]12OC[C@]34[C@H]([C@@H](O)[C@@H]1O)[C@@]1(C)[C@H](O)C(=O)C=C(C)[C@@H]1C[C@H]3OC(=O)[C@H](OC(=O)CC(C)C)[C@@H]24 [ISOBRUCEIN A]
GI50 ([1]; Homo sapiens, NCI60): 17 nM

COC(=O)[C@@]12OC[C@]34[C@H]([C@@H](O)[C@@H]1O)[C@@]1(C)[C@H](O)C(=O)C=C(C)[C@@H]1C[C@H]3OC(=O)[C@H](OC(C)=O)[C@@H]24 [ISOBRUCEIN B]
GI50 ([1]; Homo sapiens, NCI60): 100 nM

CC[C@@](O)(CC(=O)O[C@@H]1C(=O)O[C@@H]2C[C@@H]3C(C)=CC(=O)[C@H](O)[C@]3(C)[C@H]3[C@]4(O)OC[C@]32[C@@H]1[C@@H](C)[C@H]4O)C(C)C [PENINSULARINONE]
GI50 ([1]; Homo sapiens, NCI60): 1 nM

COC1=C[C@@H](C)[C@@H]2C[C@H]3OC(=O)C[C@H]4C(C)=C(OC)C(=O)[C@H]([C@@]2(C)C1=O)[C@@]34C [QUASSIN]
inhibition [5]: inactive | inhibition [6]: inactive | IC50 [2]: >30000 nM | inhibition [7]: inactive | IC50 [3]: > 2000 nM

COC(=O)[C@]12OC[C@]34[C@H]([C@@H](O)[C@@H]1O)[C@@]1(C)C=C5OC(=O)C=C5[C@@H](C)[C@@H]1C[C@H]3OC(=O)[C@H](OC(C)=O)[C@@H]24 [SERGEOLIDE]
IC50 [2]: 70 nM | IC50 [3]: < 1000 nM | GI50 ([1]; Homo sapiens, NCI60): 3.8 nM

CC[C@@H](C)C(=O)O[C@H]1C(=O)O[C@@H]2C[C@H]3C(C)=CC(=O)[C@@H](O)[C@]3(C)[C@H]3[C@@H](O)[C@H](O)[C@]4(C)OC[C@]32[C@@H]14 [SIMALIKALACTONE D]
GI50 ([1]; Homo sapiens, NCI60): 39 nM
